Laboratory results published in ChEMBL document CHEMBL6134793, “Synthesis and structure-activity study of the antimicrobial lipopeptide brevibacillin” (RSC Med Chem, 2024).
In brackets after ≈: the same amount, converted by molar mass.

What was measured:
[1] = test system: Pseudomonas aeruginosa; assay: Antimicrobial activity against Pseudomonas aeruginosa ATCC […] assessed as growth inhibition by microdilution assay; format: functional
How it was run: (§1)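 Twofold serial microdilution of peptide (stocks 2 mg mL−1, diluted to 512 μg mL−1 in water with 10% DMSO) in strain medium, about 1 × 10^4 cfu per well. Media: TSB 20 h 37 °C (S. aureus, L. monocytogenes, B. subtilis, E. faecalis); LB 20 h 37 °C (P. aeruginosa, S. enterica, E. coli); Brucella 48 h 37 °C (C. coli). A595 read; MIC = lowest concentration with no visible growth; triplicate.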

[2] = Hemolytic activity in human erythrocytes at 128 ug/ml measured after 1 hr by absorbance based assay relative to control; format: toxicity, cell-based, Erythrocyte; conditions: at 128 µg/mL, read-out: Activity
How it was run: (§2)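 Washed human donor erythrocytes at 1% hematocrit in PBS pH 7.4 exposed to twofold peptide dilutions (final 2–256 μg mL−1, up to 1% DMSO) for 1 h at 37 °C. After centrifugation, supernatant A405 read. % hemolysis relative to PBS (0%) and 1% Triton X-100 (100%). Triplicate; mean ± SEM.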

[3] = test system: Staphylococcus aureus; assay: Antimicrobial activity against Staphylococcus aureus ATCC 6538 assessed as diameter of growth inhibition at 128 ug/ml by radial diffusion assay; format: functional; conditions: dose 128 µg/ml
How it was run: (§3)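 Agar well diffusion. Overnight cultures inoculated at 1% into 0.75% soft agar (TSB for S. aureus, LB for P. aeruginosa). Each well received 80 μL of peptide at 128 μg mL−1 in water with 10% DMSO; 10% DMSO served as negative control. Inhibition zone diameter scored after strain-specific incubation.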

[4] = test system: Bacillus subtilis; assay: Antimicrobial activity against Bacillus subtilis ATCC 23957 assessed as growth inhibition by microdilution assay; format: functional; how it was run: as §1
[5] = test system: Pseudomonas aeruginosa; assay: Antimicrobial activity against Pseudomonas aeruginosa ATCC […] assessed as diameter of growth inhibition at 128 ug/ml by radial diffusion assay; format: functional; conditions: dose 128 µg/ml; how it was run: as §3
[6] = test system: Escherichia coli; assay: Antimicrobial activity against Escherichia coli ATCC 25922 assessed as growth inhibition by microdilution assay; format: functional; how it was run: as §1
[7] = test system: Staphylococcus aureus; assay: Antimicrobial activity against Staphylococcus aureus ATCC 6538 assessed as growth inhibition by microdilution assay; format: functional; how it was run: as §1
[8] = test system: Enterococcus faecalis; assay: Antimicrobial activity against Enterococcus faecalis ATCC 29212 assessed as growth inhibition by microdilution assay; format: functional; how it was run: as §1
[9] = test system: Campylobacter coli; assay: Antimicrobial activity against Campylobacter coli ATCC 33559 assessed as growth inhibition by microdilution assay; format: functional; how it was run: as §1
[10] = test system: Listeria monocytogenes; assay: Antimicrobial activity against Listeria monocytogenes ATCC 19111 assessed as growth inhibition by microdilution assay; format: functional; how it was run: as §1
[11] = Cytotoxicity against human Caco-2 cells assessed as inhibition of cell viability incubated for 48 hrs by Cell Titer GLO assay; format: toxicity, cell-based
How it was run: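 Caco-2 cells in DMEM with 10% FCS, seeded 25 000 per well, adhered overnight, then given peptide at 2–256 μg mL−1 in complete medium for 48 h at 37 °C, 5% CO2. Controls: cisplatin 125 μM; 0.1% DMSO medium. Viability by ATP luminescence (CellTiter-Glo) versus untreated cells; IC50 from dose–response; mean ± SEM of at least three independent experiments.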

[12] = Hemolytic activity in human erythrocytes at 256 ug/ml measured after 1 hr by absorbance based assay relative to control; format: toxicity, cell-based, Erythrocyte; conditions: at 256 µg/mL, read-out: Activity; how it was run: as §2
[13] = test system: Clostridium perfringens; assay: Antimicrobial activity against Clostridium perfringens ATCC 3628 assessed as growth inhibition by microdilution assay; format: functional
How it was run: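 Broth microdilution: twofold serial peptide dilutions in reinforced clostridial medium (RCM), seeded with about 1 × 10^4 cfu per well, incubated 20 h at 37 °C. Working solution 512 μg mL−1 made from a 2 mg mL−1 stock in water with 10% DMSO. Growth read as absorbance at 595 nm. MIC taken as the lowest concentration giving complete inhibition of visible growth; run in triplicate.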

[14] = Antimicrobial activity against Salmonella enterica serovar Newport ATCC 6962 assessed as growth inhibition by microdilution assay; format: functional, Salmonella enterica subsp. enterica serovar Newport; how it was run: as §1

Row | Compound | MIC [1] [µg/mL] | hemolysis at 1 h, 128 ug/ml [2] [%] | Activity [3] [mm] | MIC [4] [µg/mL] | Activity [5] [mm] | MIC [6] [µg/mL] | MIC [7] [µg/mL] | MIC [8] [µg/mL] | MIC [9] [µg/mL] | MIC [10] [µg/mL] | IC50 at 48 h [11] [µg/mL] | hemolysis at 1 h, 256 ug/ml [12] [%] | MIC [13] [µg/mL] | MIC [14] [µg/mL]
1 | CC[C@H](C)[C@H](O)C(=O)N[C@@H](CO)C(=O)N[C@@H](CC(C)C)C(=O)N[C@H](CCCN)C(=O)N[C@H](C(=O)N[C@H](C(=O)N[C@H](C(=O)N[C@H](CCCCN)C(=O)N[C@H](C(=O)N[C@H](C(=O)N[C@@H](CCCCN)C(=O)N[C@H](Cc1ccc(O)cc1)C(=O)N[C@@H](CC(C)C)C(=O)N[C@H](CO)C(C)C)C(C)C)C(C)C)C(C)C)[C@@H](C)CC)[C@@H](C)CC | 4 | 1.2 | 11 | 2 | 12 | 32 | 8 | > 128 | 32 | 1 | 42.2 (≈ 26.6 µM) | 4.9 | 8 | > 128
2 | CC[C@H](C)[C@H](O)C(=O)N[C@H](C(=O)N[C@@H](CC(C)C)C(=O)N[C@H](CCCN)C(=O)N[C@H](C(=O)N[C@H](C(=O)N[C@H](C(=O)N[C@H](CCCCN)C(=O)N[C@H](C(=O)N[C@H](C(=O)N[C@@H](CCCCN)C(=O)N[C@H](Cc1ccc(O)cc1)C(=O)N[C@@H](CC(C)C)C(=O)N[C@H](CO)C(C)C)C(C)C)C(C)C)C(C)C)[C@@H](C)CC)[C@@H](C)CC)[C@@H](C)O | 2 | 1.2 | 11 | 1 | 12 | 32 | 2 | 16 | 16 | 4 | 32.2 (≈ 20.1 µM) | 4.9 | 4 | > 128
3 | CC[C@H](C)[C@H](O)C(=O)N[C@@H](C)C(=O)N[C@@H](CC(C)C)C(=O)N[C@H](CCCN)C(=O)N[C@H](C(=O)N[C@H](C(=O)N[C@H](C(=O)N[C@H](CCCCN)C(=O)N[C@H](C(=O)N[C@H](C(=O)N[C@@H](CCCCN)C(=O)N[C@H](Cc1ccc(O)cc1)C(=O)N[C@@H](CC(C)C)C(=O)N[C@H](CO)C(C)C)C(C)C)C(C)C)C(C)C)[C@@H](C)CC)[C@@H](C)CC | 1 |  | 11 | 2 | 12 | 64 | 2 | 4 | 8 | 1 | 13.5 (≈ 8.59 µM) |  | 2 | > 128
4 | CC[C@H](C)[C@H](O)C(=O)N[C@H](C(=O)N[C@@H](CC(C)C)C(=O)N[C@H](CCCN)C(=O)N[C@H](C(=O)N[C@H](C(=O)N[C@H](C(=O)N[C@H](CCCCN)C(=O)N[C@H](C(=O)N[C@H](C(=O)N[C@@H](CCCCN)C(=O)N[C@H](Cc1ccc(O)cc1)C(=O)N[C@@H](CC(C)C)C(=O)N[C@H](CO)C(C)C)C(C)C)C(C)C)C(C)C)[C@@H](C)CC)[C@@H](C)CC)C(C)C | 1 | 53.1 | 7 | 1 | 7 | > 128 | 1 | 4 | 8 | 1 | 8.3 (≈ 5.19 µM) | 84 | 4 | > 128
5 | CC[C@H](NC(=O)[C@@H](NC(C)=O)[C@@H](C)CC)C(=O)N[C@@H](CC(C)C)C(=O)N[C@H](CCCN)C(=O)N[C@H](C(=O)N[C@H](C(=O)N[C@H](C(=O)N[C@H](CCCCN)C(=O)N[C@H](C(=O)N[C@H](C(=O)N[C@@H](CCCCN)C(=O)N[C@H](Cc1ccc(O)cc1)C(=O)N[C@@H](CC(C)C)C(=O)N[C@H](CO)C(C)C)C(C)C)C(C)C)C(C)C)[C@@H](C)CC)[C@@H](C)CC | 2 | 23.3 | 7 | 4 | 7 | > 128 | 2 | 32 | 16 | 2 | 17.6 (≈ 10.8 µM) | 38.2 | 2 | > 128
